Reference: ChEMBL document CHEMBL1146234, “Synthesis and biological evaluation of N-pyrazolyl-N'-alkyl/benzyl/phenylureas: a new class of potent inhibitors of interleukin 8-induced neutrophil chemotaxis” (J Med Chem, 2007)
Active and inactive are the calls of the source. No cut-off for these calls is given here.

Tests used:
Neutrophil [1] = assay: Cytotoxicity against human neutrophils assessed as viable cells after 2 hrs; format: functional; set-up: concentration or dose not given beside the values
In short: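 Human neutrophils (2 × 10⁶/mL) from healthy donors were incubated 2 h at 37 °C under CO₂ in HBSS:PBS (3:1) with 1 mg/mL BSA, with compounds. Membrane integrity was read by fluorescein diacetate/ethidium bromide staining for 10 min at room temperature, under UV dark-field microscopy. Green cells were scored viable; red nuclei were scored necrotic.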

Neutrophil [2] = assay: Inhibition of IL8-induced neutrophil chemotaxis after 45 mins by Boyden chamber assay; format: functional, cell-based; conditions: Homo sapiens, 0.75 h
In short: (§1)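 Leading-front Boyden assay with donor neutrophils. Cells were preincubated 15 min at room temperature ± compound. Then 4 × 10⁵ cells were placed above a 3 µm cellulose ester filter, with IL8 or fMLP below. After 45 min at 37 °C, filters were hematoxylin-stained and the leading-front distance was read at ×400, 5 fields per filter, in duplicate. Net migration = stimulated minus spontaneous. IC₅₀ came from nonlinear regression, ≥3 experiments.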

Neutrophil [3] = assay: Inhibition of fMLP-induced neutrophil chemotaxis after 45 mins by Boyden chamber assay; format: functional, cell-based; conditions: Homo sapiens; in short: as §1
Mus musculus [4] = assay: Inhibition of peritoneal cell count in zymosan-induced Swiss mouse peritoneal fluid at 100 mg/kg, po; format: functional
In short: (§2)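 Male Swiss mice (25-30 g), fasted 16 h, n = 8 per group, were dosed orally 1 h before i.p. zymosan (5 mg/mL, 0.2 mL). Dexamethasone 1 mg/kg os served as reference. At 4 h, peritoneal lavage used 3 mL PBS with 3 mM EDTA. Total leukocytes were counted in a Neubauer chamber (Türk 1:100), with differentials by light microscopy. Counts were compared with vehicle by Student's t-test.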

Mus musculus [5] = assay: Inhibition of peritoneal granulocyte count in zymosan-induced Swiss mouse peritoneal fluid at 100 mg/kg, po; format: functional; in short: as §2
Mus musculus [6] = assay: Monocyte percentage in zymosan-induced Swiss mouse peritoneal fluid at 100 mg/kg, po
Mus musculus [7] = assay: Lymphocyte percentage in zymosan-induced Swiss mouse peritoneal fluid at 100 mg/kg, po
Mus musculus [8] = assay: Granulocyte percentage in zymosan-induced Swiss mouse peritoneal fluid at 100 mg/kg, po
Mus musculus [9] = assay: Inhibition of peritoneal cell count in zymosan-induced Swiss mouse peritoneal fluid at 1 mg/kg, po; format: functional; conditions: read-out: Inhibition; in short: as §2
Mus musculus [10] = assay: Inhibition of peritoneal granulocyte count in zymosan-induced Swiss mouse peritoneal fluid at 1 mg/kg, po; format: functional; in short: as §2
Mus musculus [11] = assay: Percentage of monocytes in zymosan-induced Swiss mouse peritoneal fluid at 1 mg/kg, po
Mus musculus [12] = assay: Percentage of lymphocytes in zymosan-induced Swiss mouse peritoneal fluid at 1 mg/kg, po
Mus musculus [13] = assay: Percentage of granulocytes in zymosan-induced Swiss mouse peritoneal fluid at 1 mg/kg, po

Compound	Activity (Neutrophil [1]) [%]	IC50 (Neutrophil [2]) [nM]	Activity (Neutrophil [3])	other results
CC(C)NC(=O)Nc1ccnn1CC(O)c1ccccc1 (stereo not given)	90	825	inactive	
CC(C)NC(=O)Nc1c(C#N)cnn1CC(O)c1ccccc1 (stereo not given)	90	35	inactive	
CCOCCNC(=O)Nc1c(C(=O)OCC)cnn1CC(O)c1ccccc1 (stereo not given)	90	1000	inactive	
CCOC(=O)c1cnn(CC(O)c2ccccc2)c1NC(=O)Nc1cccc(Cl)c1 (stereo not given)	90	1560	inactive	
CCOC(=O)c1cnn(CC(O)c2ccccc2)c1NC(=O)N1CCCC1 (stereo not given)	90	4950	inactive	
CCOC(=O)c1cnn(CC(O)c2ccccc2)c1NC(=O)NC1CC1 (stereo not given)	90	5520	inactive	
CCOC(=O)c1cnn(CC(O)c2ccccc2)c1NC(=O)Nc1cccc(F)c1 (stereo not given)	90	36	inactive	inhibition in vivo at 100 mg/kg (Mus musculus [4]): 29%; inhibition in vivo at 100 mg/kg (Mus musculus [5]): 33%; % monocytes at 100 mg/kg (Mus musculus [6]): 10%; % lymphocytes at 100 mg/kg (Mus musculus [7]): 28%; % granulocytes at 100 mg/kg (Mus musculus [8]): 62%
N#Cc1cnn(CC(O)c2ccccc2)c1NC(=O)Nc1ccccc1 (stereo not given)	90	225	inactive	
CCOC(=O)c1cnn(CC(O)c2ccccc2)c1NC(=O)NCc1ccccc1Cl (stereo not given)	90	1240	inactive	
CCOC(=O)c1cnn(CC(O)c2ccccc2)c1NC(=O)N1CCOCC1 (stereo not given)	90	950	inactive	
CCOC(=O)c1cnn(CC(O)c2ccccc2)c1NC(=O)Nc1ccc(Br)cc1 (stereo not given)	90	92	inactive	
CCOC(=O)c1cnn(CC(O)c2ccccc2)c1NC(=O)Nc1ccc(C)cc1 (stereo not given)	90	445	inactive	
CCOC(=O)c1cnn(CC(O)c2ccccc2)c1NC(=O)NCc1ccccc1F (stereo not given)	90	1490	inactive	
CCOC(=O)c1cnn(CC(O)c2ccccc2)c1NC(=O)Nc1ccc(F)cc1 (stereo not given)	90	33	inactive	
CCOC(=O)c1cnn(CC(O)c2ccccc2)c1NC(=O)Nc1cccc(Br)c1 (stereo not given)	90	424	inactive	
CCOC(=O)c1cnn(CC(O)c2ccccc2)c1NC(=O)NCc1ccc(Cl)cc1 (stereo not given)	90	935	inactive	
CCOC(=O)c1cnn(CC(O)c2ccccc2)c1NC(=O)Nc1cccc(OC)c1 (stereo not given)	90	1400	inactive	

Compound	Activity (Neutrophil [1]) [%]	IC50 (Neutrophil [2]) [nM]	Activity (Neutrophil [3])	other results
CCOC(=O)c1cnn(CC(O)c2ccccc2)c1NC(=O)NCc1cccc(Br)c1 (stereo not given)	90	198	inactive	
CCOC(=O)c1cnn(CC(O)c2ccccc2)c1NC(=O)NCCc1ccccc1 (stereo not given)	90	610	inactive	
CCOC(=O)c1cnn(CC(O)c2ccccc2)c1NC(=O)Nc1ccccc1F (stereo not given)	90	33	inactive	
C[C@@H]1C[C@H]2[C@@H]3CCC4=CC(=O)C=C[C@]4(C)[C@@]3(F)[C@@H](O)C[C@]2(C)[C@@]1(O)C(=O)CO [DEXAMETHASONE]				inhibition in vivo at 1 mg/kg (Mus musculus [9]): 33%; inhibition in vivo at 1 mg/kg (Mus musculus [10]): 62%; % monocytes at 1 mg/kg (Mus musculus [11]): 14%; % lymphocytes at 1 mg/kg (Mus musculus [12]): 44%; % granulocytes at 1 mg/kg (Mus musculus [13]): 42%
CCOC(=O)c1cnn(CC(O)c2ccccc2)c1NC(=O)NCc1cccc(F)c1 (stereo not given)	90	318	inactive	
CCOC(=O)c1cnn(CC(O)c2ccccc2)c1NC(=O)Nc1cccc(C)c1 (stereo not given)	90	398	inactive	
CCOC(=O)c1cnn(CC(O)c2ccccc2)c1NC(=O)NCc1ccc(Br)cc1 (stereo not given)	90	3890	inactive	
CCOC(=O)c1cnn(CC(O)c2ccccc2)c1NC(=O)Nc1ccccc1OC (stereo not given)	90	1200	inactive	
CCOC(=O)c1cnn(CC(O)c2ccccc2)c1NC(=O)N1CCCCC1 (stereo not given)	90	3090	inactive	
CCOC(=O)c1cnn(CC(O)c2ccccc2)c1NC(=O)NCc1cccc(Cl)c1 (stereo not given)	90	570	inactive	
CCOC(=O)c1cnn(CC(O)c2ccccc2)c1NC(=O)N1CCN(Cc2ccccc2)CC1 (stereo not given)	90		inactive	
CCOC(=O)c1cnn(CC(O)c2ccccc2)c1NC(=O)Nc1ccc(Cl)cc1 (stereo not given)	90	345	inactive	
CC(C)NC(=O)Nc1c(C(=O)O)cnn1CC(O)c1ccccc1 (stereo not given)	90	251	inactive	
CCOC(=O)c1cnn(CC(O)c2ccccc2)c1NC(=O)NCc1ccccc1Br (stereo not given)	90	1780	inactive	
CCOC(=O)c1cnn(CC(O)c2ccccc2)c1NC(=O)NCc1ccc(F)cc1 (stereo not given)	90	212	inactive	
CCOC(=O)c1cnn(CC(O)c2ccccc2)c1NC(=O)N1CCN(C)CC1 (stereo not given)	90	865	inactive	
